# CASP6 VEID inh – caspase-6 (human) enzyme inhibition; P55212; purified caspase-6, Z-VEID-R110 cleavage fluorescence; inhibition, % at 12.5 µM; 0.53% of 350,000 active;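 active = mean inhibition across replicates at least about 35%, with every replicate also reaching that limit, limit read from the data; inconclusive = only one of the two criteria met; inactive = neither criterion met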;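 also: 0% = median of neutral control wells and 100% = no fluorescence left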
# esBAF inh – inhibitors of esBAF chromatin remodeling in mouse ES cells | Bmi1-luciferase knock-in reporter, 24 h; 100% = twice the neutral-well signal | reporter increase, % at 12.5 µM | 2% of 350,000 active; in the data active = activation above about 40%; inconclusive = no clear call, values can overlap the other calls;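 also: 0% = median of the plate's neutral control wells and 100% = double that signal; a rise in the Bmi1 reporter signal indicates esBAF inhibition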
# NSD2 HMT inh – NSD2 (human) methyltransferase inhibition. O96028. NSD2 peptide methylation, AlphaScreen, 120 min. inhibition, % at 12.5 µM. 0.54% of 310,000 active; in the data active = inhibition above about 50%
# Target sequence (O96028 whole entry, looked up): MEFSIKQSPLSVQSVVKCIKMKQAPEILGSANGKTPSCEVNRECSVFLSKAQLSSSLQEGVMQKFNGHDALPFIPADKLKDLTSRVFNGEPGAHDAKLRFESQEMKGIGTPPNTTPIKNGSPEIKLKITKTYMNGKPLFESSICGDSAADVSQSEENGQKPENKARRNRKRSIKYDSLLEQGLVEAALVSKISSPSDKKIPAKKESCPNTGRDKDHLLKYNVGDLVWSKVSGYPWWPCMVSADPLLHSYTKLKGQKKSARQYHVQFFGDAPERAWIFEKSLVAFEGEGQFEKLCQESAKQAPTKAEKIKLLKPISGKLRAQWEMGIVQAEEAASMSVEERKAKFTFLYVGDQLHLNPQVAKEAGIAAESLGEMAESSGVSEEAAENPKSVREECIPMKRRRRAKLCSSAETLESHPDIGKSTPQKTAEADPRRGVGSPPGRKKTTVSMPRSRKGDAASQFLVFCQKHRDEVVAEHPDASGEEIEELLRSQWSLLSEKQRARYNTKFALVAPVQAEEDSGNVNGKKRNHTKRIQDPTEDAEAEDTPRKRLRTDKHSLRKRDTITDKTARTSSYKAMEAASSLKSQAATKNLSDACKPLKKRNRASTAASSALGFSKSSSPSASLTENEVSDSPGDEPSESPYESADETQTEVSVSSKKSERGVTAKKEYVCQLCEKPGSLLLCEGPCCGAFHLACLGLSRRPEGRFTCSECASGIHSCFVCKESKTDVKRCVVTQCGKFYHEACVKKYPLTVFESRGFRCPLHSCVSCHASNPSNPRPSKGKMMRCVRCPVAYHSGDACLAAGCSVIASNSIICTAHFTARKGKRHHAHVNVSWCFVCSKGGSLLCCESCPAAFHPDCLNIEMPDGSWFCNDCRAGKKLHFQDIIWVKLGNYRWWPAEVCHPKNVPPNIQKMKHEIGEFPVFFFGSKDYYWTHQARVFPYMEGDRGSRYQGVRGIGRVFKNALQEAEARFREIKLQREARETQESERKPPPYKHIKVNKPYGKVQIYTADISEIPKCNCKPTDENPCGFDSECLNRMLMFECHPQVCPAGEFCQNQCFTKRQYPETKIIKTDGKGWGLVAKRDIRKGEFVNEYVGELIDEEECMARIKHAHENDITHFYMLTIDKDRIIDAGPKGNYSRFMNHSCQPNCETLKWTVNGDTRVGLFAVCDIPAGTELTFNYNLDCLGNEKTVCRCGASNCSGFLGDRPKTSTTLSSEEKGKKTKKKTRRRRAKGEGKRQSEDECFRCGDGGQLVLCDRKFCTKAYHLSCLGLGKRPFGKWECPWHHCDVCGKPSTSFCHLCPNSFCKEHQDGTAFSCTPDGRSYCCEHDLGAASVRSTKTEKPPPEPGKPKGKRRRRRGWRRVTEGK
# Wnt bcat act – Wnt/beta-catenin pathway activation | 1.2% of 300,000 active | Wnt/beta-catenin reporter cell assay, activator, plate reader | activation, % at 9.35 µM; in the data active = activation above about 30%, passing the limit was not always enough; inconclusive = no clear call, values can overlap the other calls;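 also: 0% = neutral control wells and 100% = positive control wells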
# XiGFP reactiv – activators of X-chromosome reactivation in mouse fibroblasts; activation, % at 7.58 µM; 0.055% of 360,000 active; XiGFP mouse fibroblasts, % GFP-positive cells imaging, 3 d; cells co-treated with 5-aza-dC sensitizer; scaled so ellipticine positive control = 100%; AID 743238;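 active = mean normalized replicate activation at least 10% and every replicate at or above 10%; inconclusive = only one of the two criteria met; inactive = mean below 10% and not all replicates reach 10%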;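 also: 0% = median of on-plate neutral control wells and 100% = ellipticine 6 µM median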
#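 System: 68-5-11 XiGFP fibroblast line; Timing: 3 days compound exposure; Compound dosing: one concentration, pinned; Benchmarks: positive control ellipticine, 6 µM final; Buffer or medium: DMEM containing 5-aza-dC.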
# MITF act – MITF TRPM1 promoter activation in melanoma cells. 0.75% of 300,000 active. SK-MEL-5 TRPM1-promoter luciferase, 24 h; % of positive control, neutral wells = 0. AID 588334. activation, % at 12.5 µM;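 active = mean activation of at least 80% with every replicate also reaching 80%; inconclusive = mean reaches 80% but some replicate falls short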;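 also: 0% = neutral control wells and 100% = parthenolide positive control wells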
# Numbers without * were called inactive; ? = inconclusive; / = no result given. An excerpt weighted towards active compounds, which were near 3% of everything screened.
SMILES,CASP6 VEID inh,esBAF inh,NSD2 HMT inh,Wnt bcat act,XiGFP reactiv,MITF act
COc1ccc(Cn2cc(CN3CCc4onc(-c5ccc(Br)cc5)c4C3=O)nn2)cc1,0,/,/,32*,0,/
O=C1CC(c2ccccc2)Oc2cc(O)cc(O)c21 (configuration not stated),5,60*,/,1,/,/
CCN(CC1CCCO1)C(=O)c1cc(COc2cc(C)c(Cl)c(C)c2)on1 (configuration not stated),8,84*,-4,30,0,90*
Oc1ccccc1C=NNc1nc2ccccc2s1,-2,51*,2,4,1,-4
S=C(Nc1ccc2c(c1)OCO2)Nc1ccc2c(c1)OCO2,15,51*,4,5,0,31
CCCC1c2ccc(C)n2CCN1C(=O)Nc1ccccc1Cl (configuration not stated),/,63*,2,/,/,48
CCC(C)Nc1nc2c(C)cccn2c(=O)c1C=Nc1ccc(OC)cc1 (configuration not stated),41*,/,-1,-1,0,-3
C[C@H](CO)N1C[C@H](C)[C@@H](CN(C)C(=O)c2ccc(F)cc2)OCc2ccccc2-c2c(n(C)c3ccccc23)C1=O,/,/,/,/,0,/
N=C1/C(=C/c2ccco2)C(=O)N=C2SC(CC(=O)N3CCCC3)=NN12,51*,-3,33,-1,0,10
CO[C@@H]1CN(C)C(=O)c2cc(NC(=O)CC(F)(F)F)ccc2OC[C@H](C)N(C(=O)C2CCOCC2)C[C@@H]1C,2,/,/,/,1,/
Cc1ccccc1S(=O)(=O)N1CC(=O)N2[C@H](C1)[C@@H](c1ccc(C#CCC(C)C)cc1)[C@@H]2CO,3,/,/,/,0,/
c1cncc(-c2noc(CC3CCCCC3)n2)c1,/,42*,6,/,/,66
Cc1ccc(C(=O)NCCn2cc(SCC(=O)Nc3nnc(C)s3)c3ccccc32)cc1,-1,58*,/,-5,0,/
COc1cccc(OCc2cc(C(=O)N(C)CCOc3ccc(C)cc3)no2)c1,/,67*,-2,-1,0,30
Cc1ccc(NC(=O)CC2CCCC2)c(Br)c1,3,50*,-3,10,0,57
Cc1ccc(N2C(=O)c3ccc(N)cc3C2=O)cc1C,/,89*,-5,/,/,/
COCCCN1CN(S(=O)(=O)c2ccc(Cl)cc2)c2nc3ccccc3nc21,/,7,3,/,/,29
Cc1nn(C)cc1NC(=O)C[C@H]1CC[C@@H]2[C@@H](COc3ccc(NC(=O)C4CCC4)cc3C(=O)N2C)O1,/,1,/,/,0,/
C[C@H]1CN([C@@H](C)CO)S(=O)(=O)c2ccc(C#CC3CC3)cc2O[C@H]1CN(C)C(=O)Nc1cc(F)ccc1F,/,/,/,/,-1,/
CCCc1nc(-c2ccc(-c3ccc(F)cc3)cc2)no1,/,58*,-1,/,/,/
Cc1cc(C(=O)CN2C(=O)c3ccccc3C2=O)c(C)n1Cc1cccs1,-2,-27,8,-2,/,-7
CC(=O)Nc1ccc2c(c1)C(=O)N(C)C[C@@H](C)[C@H](CN(C)S(C)(=O)=O)O2,/,/,/,/,0,/
Cc1ccc(C(=O)CSc2cc(C)[nH]c(=O)n2)cc1,-3,-26,-1,29,0,26
Nc1nc2ccccc2n1C(=O)c1ccccc1,1,/,-8,-5,0,-1
C[C@@H]1CN([C@@H](C)CO)S(=O)(=O)c2ccc(C3=CCCC3)cc2O[C@H]1CN(C)C,-1,2,/,/,-1,/
SMILES,CASP6 VEID inh,esBAF inh,NSD2 HMT inh,Wnt bcat act,XiGFP reactiv,MITF act
C(=N\NCc1ccccc1)/c1ccc2ncccc2c1,-1,/,2,31*,0,/
CCCN1C[C@@H](C)[C@@H](OC)CN(C)C(=O)c2ccc(NC(=O)C3CC3)cc2OC[C@H]1C,-2,-6,/,/,0,/
O=C(Nn1cnc2ccccc2c1=O)c1c(F)cccc1F,-3,-6,0,44*,0,-9
CCNC(=O)C[C@H]1CC[C@H]2[C@@H](COC[C@@H](O)CN2C(=O)C2CCCC2)O1,0,0,/,/,0,/
C[C@@H]1CN([C@@H](C)CO)S(=O)(=O)c2ccc(C3=CCCCC3)cc2O[C@@H]1CN(C)Cc1cccnc1,-2,-4,/,/,0,/
Nc1ccc2nn(-c3ccccc3)nc2c1,2,57*,-4,12,0,1
CCC(=O)N1C[C@@H](C)[C@@H](OC)CN(C)C(=O)c2ccc(NC(=O)NC(C)C)cc2OC[C@@H]1C,0,0,/,/,0,/
CCC(=O)Nc1cccc(NC(=S)NC(=O)c2ccc(C)cc2)c1,4,96*,-2,-8,0,47
COc1ccc(S(=O)(=O)Nc2ccc3c(c2)CC(=O)N([C@H](C)CO)C[C@H](C)[C@@H](CN(C)C(=O)Nc2ccccc2)O3)cc1,-1,0,/,/,0,/
COc1ccc(-c2nc3ccccc3s2)cc1NC(C)=O,-2,39,-4,36*,0,68
C[C@H](CO)N1C[C@H](C)[C@@H](CN(C)CC2CCCCC2)Oc2c(NC(=O)CCCCCC(=O)Nc3ccccc3N)cccc2C1=O,0,/,/,/,-1,/
CCOc1ccccc1-c1nc(-c2ccc(C)nc2OC)no1,/,69*,1,51*,/,/
CCNC(=O)C[C@H]1C=C[C@@H](NC(=O)C2CC2)[C@@H](CO)O1,-1,0,/,/,0,/
O=C(C[C@H]1C=C[C@@H](NS(=O)(=O)c2ccc(F)cc2)[C@H](CO)O1)NCCN1CCCCC1,-3,-7,/,/,1,/
CCOc1ccc(S(=O)(=O)NCc2cccnc2)cc1,-2,6,-3,15,0,/
O=C(N/N=C/c1cccs1)c1ccc2ccccc2c1,0,77*,-1,12,0,28
NC(=O)[C@H]1CC2(CC(c3cccc(NC(=O)c4ccccc4)c3)=NO2)CN1C(=O)[C@H]1CCC(=O)N1 (some centres not stated),-3,0,/,53*,0,-5
O=C(CCNc1cccc(Cl)c1)c1cccs1,4,/,-3,13,/,10
COc1ccc2c3c([nH]c2c1)[C@@H](CO)N(C(=O)c1cnccn1)CC31CN(C(=O)c2cnccn2)C1,/,/,/,/,0,/
COc1ccc2c3c(n(C)c2c1)[C@H](CO)N(C(=O)Nc1ccccc1F)CC31CN(C(C)=O)C1,/,/,/,/,0,/
O=C(/C=C/c1ccc(OC(F)F)cc1)Nc1cccc(S(=O)(=O)NC2=NCCCCC2)c1,4,54*,29,8,0,11
COc1ccc(CNC(=O)C[C@H]2C=C[C@@H](NC(=O)c3ccc4c(c3)OCO4)[C@@H](CO)O2)cc1,0,/,/,/,0,/
O=C(Nc1ccc(Cl)cc1F)c1ccccc1Br,/,/,-3,49*,0,65
O=[N+]([O-])c1ccc(C=NN2CCCCCC2)cc1,0,69*,5,60*,0,41
CN(C)CCCNC(=O)C[C@H]1CC[C@H](NC(=O)Cc2cccnc2)[C@@H](CO)O1,1,-1,/,/,0,/
O=C(O)[C@@H]1[C@@H](CO)[C@@H]2Cn3c(ccc(-c4cncnc4)c3=O)[C@@H]2N1C(=O)C1CCCC1,1,/,/,/,0,/
CCCCn1cnc2cc(NCc3ccncc3)ccc21,-2,7,-2,/,/,-1
C/C(=C\c1ccc(N)cc1)c1nc2ccccc2[nH]1,/,64*,1,2,0,?

# Source: PubChem BioAssay
